ChEMBL document CHEMBL1130078, “Discovery of an orally active series of isoxazoline glycoprotein IIb/IIIa antagonists” (J Med Chem, 1997)
Values belong to the molecule of their own block, whether it stands above or below them.

Columns and labels:
[1] = target: T1, Integrin alpha-IIb/beta-3 (Homo sapiens, UniProt P05106+P08514); experiment: In vitro inhibition of ADP-induced platelet aggregation in human platelet rich plasma (hPRP); format: functional, cell-free
Canis familiaris [2] = experiment: Inhibition of ex vivo platelet aggregation after intravenous administration of bolus dose of 0.025 mg/kg to dog; format: functional; conditions: Canis lupus familiaris
Summary of the method: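 Dogs given an iv bolus. Ex vivo ADP (100 μM)-induced platelet aggregation measured in samples taken over 5 h.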

[3] = target: T1, Integrin alpha-IIb/beta-3
[4] = target: T1, Integrin alpha-IIb/beta-3; remark: listed apart in the source
Rhesus monkey [5] = experiment: Inhibition of ex vivo aggregation over 12 hr after oral dose of 0.3 mg/kg to rhesus monkey; format: functional, Cercopithecidae; conditions: Macaca mulatta
Summary of the method: (§1)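 Rhesus monkeys of either sex, 8–15 years, 6–10 kg, at least two animals/sex per dose, n = 8. Oral gavage by feeding tube of a solution in 0.9% saline (0.5 mL/kg), then water flush. Blood was drawn at various time points from the femoral or saphenous vein into citrate for ex vivo ADP (100 μM)-induced aggregation.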

Rhesus monkey [6] = experiment: Inhibition of ex vivo aggregation in 2 hr after oral dose of 0.3 mg/kg to rhesus monkey; format: functional, Cercopithecidae; conditions: Macaca mulatta; summary of the method: as §1
Canis familiaris [7] = experiment: Inhibition of platelet aggregation for 12 hr after oral dose of 0.3-0.4 mg/kg to dog; format: functional, Canis lupus familiaris
Summary of the method: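 Dogs dosed orally at 0.1–0.4 mg/kg; ex vivo ADP (100 μM)-induced platelet aggregation followed over time up to 12 h, n = 4.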

T1 sequence (P05106 27-788 limits assumed): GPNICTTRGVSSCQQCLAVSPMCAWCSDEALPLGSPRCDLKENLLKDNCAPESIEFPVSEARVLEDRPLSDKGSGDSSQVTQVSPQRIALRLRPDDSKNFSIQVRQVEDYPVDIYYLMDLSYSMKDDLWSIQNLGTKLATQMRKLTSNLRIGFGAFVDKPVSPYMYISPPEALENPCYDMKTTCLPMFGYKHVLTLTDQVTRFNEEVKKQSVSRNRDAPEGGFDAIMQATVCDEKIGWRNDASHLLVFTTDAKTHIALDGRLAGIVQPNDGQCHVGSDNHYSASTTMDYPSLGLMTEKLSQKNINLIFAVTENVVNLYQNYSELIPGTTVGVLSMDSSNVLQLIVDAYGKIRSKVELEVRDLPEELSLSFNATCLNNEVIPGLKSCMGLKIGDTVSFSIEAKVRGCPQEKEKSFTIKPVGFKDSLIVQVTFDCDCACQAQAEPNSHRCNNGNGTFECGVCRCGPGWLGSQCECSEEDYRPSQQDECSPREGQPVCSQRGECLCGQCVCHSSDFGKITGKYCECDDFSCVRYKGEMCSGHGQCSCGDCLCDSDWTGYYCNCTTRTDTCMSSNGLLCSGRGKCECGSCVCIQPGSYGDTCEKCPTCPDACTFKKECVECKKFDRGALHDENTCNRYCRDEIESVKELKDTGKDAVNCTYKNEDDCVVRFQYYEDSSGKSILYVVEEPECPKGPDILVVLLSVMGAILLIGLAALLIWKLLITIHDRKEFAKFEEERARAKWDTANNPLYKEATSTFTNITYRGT
T1 sequence (P08514 32-887 limits assumed): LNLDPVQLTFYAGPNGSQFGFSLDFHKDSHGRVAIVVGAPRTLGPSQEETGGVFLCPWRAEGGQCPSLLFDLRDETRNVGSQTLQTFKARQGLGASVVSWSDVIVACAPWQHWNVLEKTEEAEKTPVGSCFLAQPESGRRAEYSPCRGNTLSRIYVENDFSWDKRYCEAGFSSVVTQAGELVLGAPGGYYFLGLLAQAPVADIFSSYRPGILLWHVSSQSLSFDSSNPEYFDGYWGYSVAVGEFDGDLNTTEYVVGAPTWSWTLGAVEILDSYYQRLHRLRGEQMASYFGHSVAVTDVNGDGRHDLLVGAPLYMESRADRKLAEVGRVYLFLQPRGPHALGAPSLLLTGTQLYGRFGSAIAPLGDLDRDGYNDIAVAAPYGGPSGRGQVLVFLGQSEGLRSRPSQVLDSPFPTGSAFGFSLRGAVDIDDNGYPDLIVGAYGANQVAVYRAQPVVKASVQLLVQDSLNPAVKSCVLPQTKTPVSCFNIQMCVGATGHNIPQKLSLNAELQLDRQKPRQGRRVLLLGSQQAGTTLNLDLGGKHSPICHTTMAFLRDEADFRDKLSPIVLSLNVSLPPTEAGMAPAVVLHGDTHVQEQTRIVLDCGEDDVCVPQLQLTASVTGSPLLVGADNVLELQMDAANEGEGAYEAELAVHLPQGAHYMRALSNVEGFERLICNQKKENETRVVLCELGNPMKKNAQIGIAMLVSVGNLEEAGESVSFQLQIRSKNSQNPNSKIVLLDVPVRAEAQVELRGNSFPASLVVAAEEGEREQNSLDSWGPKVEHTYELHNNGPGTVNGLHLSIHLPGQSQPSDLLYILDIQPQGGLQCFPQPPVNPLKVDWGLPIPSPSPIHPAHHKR
T1 sequence (P08514 891-1039 limits assumed): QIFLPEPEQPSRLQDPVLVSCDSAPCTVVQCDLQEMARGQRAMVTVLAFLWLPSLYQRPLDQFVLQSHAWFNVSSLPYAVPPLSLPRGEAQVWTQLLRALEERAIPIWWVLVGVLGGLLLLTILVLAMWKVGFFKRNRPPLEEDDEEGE

- IC50 [1]: 240 nM
SMILES: N=C(N)c1ccc(C2=NOC(CC(=O)NCCC(=O)O)C2)cc1 (configuration not stated)

- IC50 [3]: 11 nM
- IC50 [4]: 0.25 nM
SMILES: CCCCOC(=O)N[C@@H](CNC(=O)C[C@H]1CC(c2ccc(C(=N)N)cc2)=NO1)C(=O)O
- inhibition in vivo at 0.025 mg/kg (Canis familiaris [2]): 90%

SMILES: CCCCOC(=O)N[C@@H](CNC(=O)CC1CC(c2ccc(C(=N)N)cc2)=NO1)C(=O)OC.Cl (some centres not stated)
- inhibition in vivo at 0.3 mg/kg (Rhesus monkey [5]): 60%
- inhibition in vivo at 0.3 mg/kg (Rhesus monkey [6]): 90%
- Inhibition (Canis familiaris [7]): >60%
